Series [1] is filed under the species Homo sapiens. As to the kind of experiment: Selectivity index, ratio of IC50 for human Cathepsin K using […] as substrate preincubated with enzyme for 90 mins followed by substrate addition by fluorimetry analysis to IC50 human NAAA using fluorogenic PAMCA and N-4-methylcoumarin as substrate incubated for 90 mins by fluorescence based assay.
For series [2], the species on record is Homo sapiens. Nature of the series: Selectivity index, ratio of IC50 for human hexaHis-tagged MGL expressed in Escherichia coli BL21 (DE3) using fluorogenic AHMMCE as substrate preincubated for 1 hr followed by substrate addition by fluorimetric assay to IC50 human NAAA using fluorogenic PAMCA and N-4-methylcoumarin as substrate incubated for 90 mins by fluorescence based assay.

The species entered for series [3] is Homo sapiens. Nature of the series: Selectivity index, ratio of IC50 for recombinant human FAAH expressed in Escherichia coli using fluorogenic AAMCA as substrate by fluorimetric assay to IC50 human NAAA using fluorogenic PAMCA and N-4-methylcoumarin as substrate incubated for 90 mins by fluorescence based assay.
The target in series [4] is T1, Fatty-acid amide hydrolase 1 (Homo sapiens, UniProt O00519).
T1 sequence (O00519 whole entry): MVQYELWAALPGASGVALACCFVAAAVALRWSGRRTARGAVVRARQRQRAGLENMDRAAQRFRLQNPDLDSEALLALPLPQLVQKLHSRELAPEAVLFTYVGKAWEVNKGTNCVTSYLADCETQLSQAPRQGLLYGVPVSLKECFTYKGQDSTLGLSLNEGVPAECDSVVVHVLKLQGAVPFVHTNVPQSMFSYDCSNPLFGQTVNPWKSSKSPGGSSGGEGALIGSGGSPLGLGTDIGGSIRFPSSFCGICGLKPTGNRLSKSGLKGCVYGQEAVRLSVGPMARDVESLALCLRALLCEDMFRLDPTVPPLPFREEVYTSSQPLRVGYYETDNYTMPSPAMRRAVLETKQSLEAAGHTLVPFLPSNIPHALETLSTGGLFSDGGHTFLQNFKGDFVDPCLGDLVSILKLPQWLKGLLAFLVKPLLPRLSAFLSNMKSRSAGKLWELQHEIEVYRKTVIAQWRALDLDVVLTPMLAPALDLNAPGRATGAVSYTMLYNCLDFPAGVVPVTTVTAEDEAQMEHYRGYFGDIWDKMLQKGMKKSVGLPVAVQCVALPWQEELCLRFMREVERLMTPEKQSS
Nature of the series: Inhibition of recombinant human FAAH expressed in Escherichia coli using fluorogenic AAMCA as substrate by fluorimetric assay. In outline:
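Human recombinant FAAH expressed in E. coli and purified; fluorometric assay with arachidonoyl 7-amino-4-methylcoumarin amide (AAMCA) as substrate; IC50 by curve fitting, or percent inhibition at 1 µM.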

The target in series [5] is T2, N-acylethanolamine-hydrolyzing acid amidase (Homo sapiens, UniProt Q02083).
T2 sequence (Q02083 whole entry): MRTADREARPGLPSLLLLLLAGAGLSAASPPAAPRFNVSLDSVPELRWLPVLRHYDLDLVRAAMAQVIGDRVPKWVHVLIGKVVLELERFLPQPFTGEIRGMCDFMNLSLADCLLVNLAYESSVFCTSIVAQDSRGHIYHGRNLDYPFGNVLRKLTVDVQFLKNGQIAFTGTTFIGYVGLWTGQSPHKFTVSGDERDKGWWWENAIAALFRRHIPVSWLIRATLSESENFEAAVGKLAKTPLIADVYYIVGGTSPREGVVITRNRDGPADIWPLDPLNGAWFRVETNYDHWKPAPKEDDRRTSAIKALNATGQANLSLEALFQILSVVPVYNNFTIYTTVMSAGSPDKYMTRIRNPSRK
Nature of the series: Inhibition of activated human NAAA using fluorogenic PAMCA and N-4-methylcoumarin as substrate incubated for 90 mins by fluorescence based assay. In outline: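 Purified activated hNAAA (final 0.25 µg/mL) in 100 mM citrate-phosphate pH 4.5, 3 mM DTT, 0.1% Triton X-100, 0.05% BSA, 150 mM NaCl; compound in DMSO preincubated 90 min at room temperature. PAMCA added (final 5 µM), reaction at 37 °C for 90 min, fluorescence ex 360/em 460 nm read every 10 min. RFU converted to AMC via AMC standard curve. IC50 from eight concentrations, triplicate.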

In another series the target is T3, Monoglyceride lipase (Homo sapiens, UniProt Q99685).
T3 sequence (Q99685 whole entry): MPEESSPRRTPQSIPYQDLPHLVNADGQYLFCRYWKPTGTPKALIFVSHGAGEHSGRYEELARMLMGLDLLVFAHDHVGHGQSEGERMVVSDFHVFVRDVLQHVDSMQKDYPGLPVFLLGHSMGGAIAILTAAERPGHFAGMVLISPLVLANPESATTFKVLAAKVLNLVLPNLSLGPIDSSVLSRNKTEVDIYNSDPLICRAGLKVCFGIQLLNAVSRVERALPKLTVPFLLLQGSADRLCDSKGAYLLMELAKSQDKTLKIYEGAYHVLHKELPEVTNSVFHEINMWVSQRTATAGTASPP
As to the kind of experiment: Inhibition of recombinant human hexaHis-tagged MGL expressed in Escherichia coli BL21 (DE3) using fluorogenic AHMMCE as substrate preincubated for 1 hr followed by substrate addition by fluorimetric assay. In outline: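 Human recombinant MGL expressed in E. coli and purified; fluorometric assay using arachidonoyl 7-hydroxy-6-methoxy-4-methylcoumarin ester (AHMMCE) as substrate; IC50 by curve fitting, or percent inhibition at 1 µM.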

Series [6] concerns the target T2, N-acylethanolamine-hydrolyzing acid amidase. As to the kind of experiment: Inhibition of NAAA (unknown origin).
Another series deals with T4, Cathepsin K (Homo sapiens, UniProt P43235).
T4 sequence (P43235 whole entry): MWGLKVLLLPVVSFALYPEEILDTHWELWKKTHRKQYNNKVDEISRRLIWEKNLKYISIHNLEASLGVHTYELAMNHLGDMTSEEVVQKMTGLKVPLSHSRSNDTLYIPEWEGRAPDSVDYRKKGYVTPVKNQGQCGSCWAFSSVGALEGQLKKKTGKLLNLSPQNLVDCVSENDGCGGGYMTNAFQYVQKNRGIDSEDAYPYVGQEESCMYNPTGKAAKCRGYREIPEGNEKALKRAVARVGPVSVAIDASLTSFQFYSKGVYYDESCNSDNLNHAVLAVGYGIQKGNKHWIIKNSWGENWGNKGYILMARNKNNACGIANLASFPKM
As to the kind of experiment: Inhibition of recombinant human Cathepsin K using Z-Phe-Arg-AMC as substrate preincubated with enzyme for 120 mins followed by substrate addition by fluorimetry analysis.

Series [7] is described as follows: Half life in human plasma by HPLC analysis.
Series [8] is described as follows: Half life in rat liver microsomes at 1 uM in presence of NADPH by LC-MS/MS. As to conditions: microsomes. For orientation: Liver microsomes are vesicles of endoplasmic reticulum, rich in cytochrome P450 enzymes.
A short description of series [9]: Half life in artificial gastric fluid by HPLC analysis. It is filed as physicochemical. In outline:
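Compound at 200 μM incubated in artificial gastric juice; reaction quenched with acetonitrile and samples analysed by HPLC to estimate half-life (min).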

A short description of series [10]: Half life in rat plasma by HPLC analysis.
For series [11], the target named is T5, N-acylethanolamine-hydrolyzing acid amidase (Homo sapiens) (UniProt Q02083).
T5 sequence (whole entry): T2 sequence (Q02083 whole entry)
Nature of the series: Irreversible inhibition of activated human NAAA assessed as ratio of Kinact/Ki using fluorogenic PAMCA and N-4-methylcoumarin as substrate.

Series [12] in a line: Half life in human liver microsomes at 1 uM in presence of NADPH by LC-MS/MS. As to conditions: microsomes.

In general, IC50 refers to the concentration needed to halve the response being measured. Usually half-life stands for how long it takes for the measured level to halve.

Regarding `COc1cccc(-c2ccc(COC3(C)CN(C#N)C3)cc2)c1`, the Ratio IC50 in the series filed under Homo sapiens [1] came out at 50; in the series listed under Homo sapiens [2] it was 500; in the series filed under Homo sapiens [3] it was 0.2. Moreover, the IC50 in series [4] stood at 0.36 nM; in series [5], 1.8 nM; at Monoglyceride lipase, 1060 nM.
Molecule `C[C@H]1[C@H](NC(=O)OCCCCC2CCCCC2)C(=O)N1c1cccc(S(C)(=O)=O)c1` showed an IC50 in series [6] of 6 nM.
For `N#CN1CC(CNS(=O)(=O)c2ccccc2)C1`, the IC50 at Cathepsin K amounted to 50 nM.
`COc1cccc(-c2ccc(COC3CN(C#N)C3)cc2)c1`: the half-life was found to be 3.4 h in series [7], 7.5 h in series [9] and 3.15 h in [10]. Moreover, the half-life at 1 µM in series [8] is 0.167 h; in series [12], 0.187 h. For the same molecule, in [5], inhibition was half-maximal at 0.89 nM (IC50). In series [11], the Ratio worked out at 3.05 ×10⁶ /M/s.

The values are drawn from ChEMBL document CHEMBL4609990, “Design and synthesis of cyanamides as potent and selective N-acylethanolamine acid amidase inhibitors” (Bioorg Med Chem, 2020).
